High-throughput results: PubChem BioAssay, several laboratories
TAG inh: reduces triacylglycerol accumulation in H9c2 cells; inhibition, % at 12.5 µM; 0.66% of 230,000 active; AID 651582; Nile Red lipid (TAG) fluorescence; cells loaded with 200 µM oleic acid;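 active means pattern-corrected inhibition of lipid staining of at least 50% with the nuclear-stain viability signal not falling by more than 50%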;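 further: 0% = DMSO wells and 100% = triacsin C control wells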
Tb MetRS inh: blocks T. brucei methionyl-tRNA synthetase activity; purified T. brucei MetRS, ATP depletion, Kinase-Glo luminescence; inhibition, % at 11.9 µM; 0.4% of 360,000 active; AID 624268;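 active means inhibition above a per-plate cutoff of the control wells' mean inhibition plus 3 SD, cut at about 5.5% in these data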;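 further: 0% = DMSO wells median and 100% = median of wells with control inhibitor compound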
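Dosing: 11.9 µM compound single dose, 0.9% DMSO; Assay system: purified T. brucei MetRS enzyme; Measured by: Kinase-Glo luciferase luminescence reporting remaining unconsumed ATP; Schedule: 15 min plus 2 h at 25 °C.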
MC4R ag barr: agonists of human melanocortin 4 receptor (MC4R) beta-arrestin. activation, % at 8.9 µM. 0.98% of 360,000 active. U2OS MC4R beta-arrestin complementation, luminescence; percent of melanotan II response, DMSO zero. AID 540308. P32245;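 active means activation above a per-plate cutoff, the mean activation of sample wells on that plate plus 3 SD, cut at about 8% in these data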
Target sequence (P32245 whole entry, looked up): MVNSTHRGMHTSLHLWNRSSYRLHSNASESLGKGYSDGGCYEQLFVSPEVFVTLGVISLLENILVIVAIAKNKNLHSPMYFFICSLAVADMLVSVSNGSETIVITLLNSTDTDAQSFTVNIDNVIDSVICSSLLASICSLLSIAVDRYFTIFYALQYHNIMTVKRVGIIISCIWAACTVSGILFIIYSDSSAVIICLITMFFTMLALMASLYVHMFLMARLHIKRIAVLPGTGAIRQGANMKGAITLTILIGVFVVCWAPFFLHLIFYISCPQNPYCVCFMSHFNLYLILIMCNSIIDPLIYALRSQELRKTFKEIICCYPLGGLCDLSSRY
MC4R antag cAMP: blocks human MC4R cAMP signaling. inhibition, % at 6.5 µM. 0.48% of 360,000 active. MC4R-expressing cells, MTII-stimulated cAMP, LANCE TR-FRET;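 active means inhibition above its plate's cutoff, the mean of tested wells on that plate plus 3 SD, cut at about 29% in these data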;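 further: 0% = Melanotan II alone and 100% = Melanotan II plus saturating MCL0020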
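Material: human MC4R-expressing U2OS cells. Probe or stimulus: Melanotan II challenge. Dosing: 6.5 µM single dose. Times: 30-min compound, 1-h challenge, 1-h detection, room temperature. Technique: TR-FRET with Eu-cAMP and labeled anti-cAMP, 671 nm. Replication: singlicate.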
NTR1 ag: activates human neurotensin receptor 1. NTR1-U2OS beta-arrestin-GFP spot imaging, agonist mode. activation, % at 20 µM. 0.17% of 330,000 active. AID 493036;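 active means activation at or above 40% of the spot to cytoplasm intensity ratio, with at least 20 cells analyzed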;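 further: 0% = DMSO without peptide and 100% = 100 nM NTR1 peptide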
aDG glyco up: alpha-DG glycosylation activation; Pro5-aDG cells, alpha-DG glycosylation AlphaScreen (IIH6); 0% Pro5, 100% B10-LARGE cell signal; activation, % at 10 µM; 0.22% of 360,000 active; AID 624168;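 active means activation of at least 8% versus controls, or a plate z-score of at least 8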;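 further: Pro5 are CHO cells carrying HIG-tagged alpha-DG that lacks glycosylation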
aDG conf: confirmation of alpha dystroglycan glycosylation activators; activation, % at 10 µM (by protocol); Pro5-aDG cells, alpha-DG glycosylation, IIH6 AlphaLISA; scaled to LARGE-overexpressing B10 cells as 100%; shares compounds with aDG glyco up; 17% of 600 active;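 active means activation of at least 7% in one or more replicates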;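 further: cells exposed to compound for two days before detection; 0% = DMSO-treated Pro5 cells and 100% = DMSO-treated B10-LARGE cells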
* marks the source's active call; other numbers are inactive results; / = no result given; ! = repeats disagree. Rows were chosen to be rich in hits. Some 2.4% of all compounds tested hit in one or more screens of this group.

SMILES	TAG inh	Tb MetRS inh	MC4R ag barr	MC4R antag cAMP	NTR1 ag	aDG glyco up	aDG conf
COCCNC(=S)N/N=C(\C)c1ccc(O)cc1	/	0	-1	1	3	7.4*	0
CC1CCCN(S(=O)(=O)c2ccc(C(=O)Nc3sc4c(c3C(N)=O)CCN(C)C4)cc2)C1 (configuration not stated)	/	-1	0	7	1	48*	3.7*
C=CCNC(=S)N/N=C(\C)c1ccc(OC)cc1	0	0	-2	8	4	12*	1
COC(=O)c1cc(Cl)ccc1NCC(N)c1ccccc1 (configuration not stated)	/	-1	/	/	/	0	/
N#C/C(=C/c1ccc(-c2ccc(S(N)(=O)=O)cc2)o1)c1nc2ccccc2s1	-47	1	-2	17	-1	0	/
O=C1[C@H](Cc2ccccc2)NCC=CC[C@H](c2ccc(Cl)cc2)N1Cc1ccc(Cl)cc1	2	0	2	9	/	1	/
CCc1nc2c(OCC(=O)C(C)(C)C)cccn2c1N(C)C(=O)c1ccc(C)cc1	11	0	-1	9	/	0	/
CC(C)Oc1cc(F)ccc1-c1cc(C(=O)Nc2ccc(C(C)C)cc2)[nH]n1	6	0	6	15	/	12*	0
COc1cc(/C=C/C(=O)Nc2nc3ccc(S(=O)(=O)NC(C)C)cc3s2)cc(OC)c1OC	7	0	-2	5	3	8.2*	6.1*
O=S(=O)(NC1CC1)c1ccc(Cl)cc1F	/	-1	-1	20	0	0	/
COc1cccc(C(O)c2nc(/C=C/c3ccccc3)cs2)c1 (configuration not stated)	-14	0	0	2	/	0	/
O=C(c1ccc(Cl)c(Cl)c1)N1CCC(=O)N([C@H](COCc2ccc(Cl)cc2)Cc2ccccc2)CC1	/	-1	/	/	/	0	/
COc1cccc(S(=O)(=O)NCc2ccc(C(=O)Nc3cccc(Cl)c3)cc2)c1	42	0	7	17	12	4.7*	1
C/C(=N/NC(=O)C(O)(c1ccccc1)c1ccccc1)c1ccc([N+](=O)[O-])o1	-2	0	-3	2	-1	8.2*	3.7*
Cc1cc(C)n(-c2nc(NCCCN(C)C)c3c4c(sc3n2)CCCC4)n1	108	-1	3	-3	2	2.7*	11*
Cn1cnc([N+](=O)[O-])c1Oc1ccc2ccccc2c1	/	0	2	-3	1	4.7*	-1
CC(C)c1cc(C(C)C)c(S(=O)(=O)NC(c2ccccn2)C23CC2C3)c(C(C)C)c1 (configuration not stated)	/	-1	/	/	/	4	/
COC(=O)Cc1ccc(OC2(C)CCN(Cc3ccccc3)C2)cc1 (configuration not stated)	-14	0	-4	4	/	0	/
O=C(COC(=O)c1ccc(S(=O)(=O)N2CCOCC2)cc1)Nc1nc(-c2ccccc2)cs1	10	0	-1	4	0	6.2*	0
Cc1ccc(NC(=O)COC(=O)c2ccc3c(c2)OCCO3)cc1	-7	0	-3	18	0	0	/
Cc1cccc(OCC(=O)NNc2c3ccccc3nc3ccccc23)c1	/	0	3	0	36	2	/
CC(C)(C)C1=CC(=Nc2ccccc2N)C=C(C(C)(C)C)C1=O	/	-3	-1	23	-1	0	/
Nc1nc2ncccc2cc1C(=O)NC1CCCCC1	/	-1	/	/	/	0	/
C=CCn1c(=N)n(CC(=O)c2ccc(Cl)cc2)c2ccccc21	/	2	1	20	5	6.7*	6.3*
CC(=O)NC(C)(c1ccccc1)c1nc(-c2cnc3ccccc3c2)cs1 (configuration not stated)	0	0	0	-7	/	0	/
SMILES	TAG inh	Tb MetRS inh	MC4R ag barr	MC4R antag cAMP	NTR1 ag	aDG glyco up	aDG conf
Fc1cccc(Cc2c(C3CCCCC3)nc3c4ccccc4ccn23)c1	/	-1	/	/	/	0	/
COc1ccc(CCNC(=O)c2cc([C@@H](NC(=O)OC(C)(C)C)C(C)C)sc2N)cc1OC	/	0	/	/	/	0	/
CC(C)COc1ccc(CSCCNC(=S)Nc2ccccc2)cc1	/	-1	2	-3	8	4.6*	4.9*
COc1cc(NC(=O)COc2ccccc2)ccc1NC(=O)c1ccco1	/	0	1	4	1	0	/
O=C(NNC(=O)c1ccc([N+](=O)[O-])o1)c1ccccc1	15	-1	0	-13	0	1	/
Cc1cc(C)cc(-c2nc(-c3ccncc3)no2)c1	5	0	-1	-7	1	0	/
Cn1c(=N)n(CC(=O)c2ccc(F)cc2)c2ccccc21	/	-1	0	3	1	3.8*	3
CCC(=O)N1c2ccc(S(=O)(=O)N3CCN(c4ccc([N+](=O)[O-])cc4)CC3)cc2CC1C (configuration not stated)	/	0	-4	10	2	8.8*	0
N#Cc1ccsc1NC(=O)c1ccc2ncsc2c1	4	0	-1	4	/	15*	5.5*
COC(=O)[C@@]12C[C@@H](CC(=O)N3CCCCC3)C(=O)N(Cc3ccco3)C1=CCC(C)(C)C2	/	0	/	/	/	0	/
Cn1c(=N)n(CC(=O)c2ccc(Br)cc2)c2ccccc21	10	1	-2	-4	0	4.8*	6.1*
O=C(Nc1cc(Cl)ccc1-n1cncn1)c1ccc([N+](=O)[O-])s1	26	0	-3	11	0	12*	3.8*
CCN1CCc2c(sc(NC(=O)c3ccc(S(=O)(=O)N4CCOCC4)cc3)c2C(N)=O)C1	2	1	-1	6	0	88*	3
Cc1noc(/C=C/N(C)C)c1S(=O)(=O)N1CCC(C(=O)Nc2ccc(Cl)cc2)CC1	/	0	-3	9	2	8.6*	2
O=C(COc1ccc(NS(=O)(=O)c2ccc(F)cc2)cc1)N1CCOCC1	0	0	0	28	0	11*	-1
Cc1ccc(NC(=O)CCCN2C(=O)c3cccc4cccc(c34)C2=O)cc1	/	-1	6	-1	5	0	/
Cc1cc(-c2ccc([N+](=O)[O-])cc2)nc2ccccc12	-10	0	-3	0	2	0	/
CC(C)c1ccc2[nH]c3nc(SCC(=O)NC4CC4)nnc3c2c1	/	-1	2	2	-1	0	/
